Reference: the EternaBench riboswitch data

System: MS2 coat protein
Assay: apparent Kd, MS2 coat protein; higher = weaker binding; RNA-MaP array; FMN 200 µM where present
How it was run: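 Each design was made on Illumina sequencing-chip clusters by stalled E. coli RNA polymerase and titrated with SNAP-549-labelled MS2 coat protein from 0.7 or 1.5 nM, doubling to 3 µM, in the absence and then the presence of constant ligand. The buffer was 100 mM Tris-HCl pH 7.5, 80 mM KCl, 4 mM MgCl2, BSA, DTT, yeast tRNA and Tween-20. The apparent Kd is the median of filtered per-cluster fits of binding curves, with green signal normalised to red-channel RNA signal and control-cluster median Fmax.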

[1] = designed as: OFF switch for flavin mononucleotide, no ligand
[2] = ligand present: flavin mononucleotide, designed as: OFF switch for flavin mononucleotide
[3] = designed as: ON switch for flavin mononucleotide, no ligand
[4] = ligand present: flavin mononucleotide, designed as: ON switch for flavin mononucleotide

| Sequence | apparent Kd [1] [nM] | apparent Kd [2] [nM] | apparent Kd [3] [nM] | apparent Kd [4] [nM] |
| --- | --- | --- | --- | --- |
| CCCGGUCUGGAGGAUAUUAUAGAGCGUGCUUAAUAAGAAGGUCAGACAUGAGGAUCACCCAUGUUCUUACCCGG | 23.3 | 53.8 | – | – |
| GUACUGUAGUGAGGAUAUACGAGUUCGAUAGAACGGCGAUCCAUUUAUACAUGAGGAUCACCCAUGUAGAAGGCACUUCAGUAC | 6.32 | 53.9 | – | – |
| AGGUAAACCACAGGAUAUGGCUAGUAUAACUAGCCAGAAGGGUGGUCGAAACCAUGUAAAUACAUGAGGAUCACCCAUGUGUCC | – | – | 400 | 131 |
| CAAGGGCAUGAGAAGGCAUAAUAUAUAAUACCACAUGUUUACAUGAGGAUCACCCAUGUUACCUAUGAGGAUAUCAUGCCUACA | 14.4 | 12.9 | – | – |
| AGUCGGAGCAGAGGAUAUAUACAUGAGGAUCACCCAUGUGAAUGAAUAAGCUGGAAACAGCAUGUAUAGAAGGCUGCUCCGACA | 352 | 603 | – | – |
| AUGAUUAUACAAGGAUAUCAAUUGUAUACAAGUCUUACAUGAGGAUCACCCAUGUUAAAUUUUUUUGAGAAGGUGUGUUGUCAG | – | – | 35.6 | 30.6 |
| GCUAUCGAACAGAAGGGACCGCGGCCGUGGCGGUCAGGAUAUGUAUGCAGUAGUGCCUACAUGAGGAUCACCCAUGUCCGCCGC | – | – | 629 | 218 |
| AGCUGGUGACAGCAUCCAUCAAAACAUGAGGAUCACCCAUGUAGAAGGCUGUACGGUUACCGUACAGAGGAUAUACAAUGAUGU | 15.2 | 26.2 | – | – |
| CUAUUCCGAGGAUAUACAUGAGGAUCACCCAUGUCGGGCCUCUGCGUUUAGCGCGAAAGUAGAAGGUGGGUUUC | 34.5 | 33.6 | – | – |
| CUGCCUUAUGUAGGAUAUGCAUAGCGUUGCUAUGCAGAAGGACAUGAGGAUCACCCAUGUAUGUAAUCAAUACAUAUCUGGCAG | 19.8 | 122 | – | – |
| CUGAGUAGUCAGGAUAUGCUGUACAAAAGUACAGCAGAAGGGAUUACAUGAGGAUCACCCAUGUUGUCUUCAUG | 160 | 316 | – | – |
| AUUAAACAUGAGGAUCACCCAUGUCAACAAAGUCGAGGAUAUGGGCAUAUUAUCUUAUUUCCAGAAGGCGAAUAAU | – | – | 121 | 33.9 |
| GGAUAGGACAGAGGAUAUACGUGCUAGAGAUACUUGCAAAAUUUCCUCACAUGAGGAUCACCCAUGUAGAAGGCUGUCCUAUCG | 56 | 489 | – | – |
| GGACAUUUACAGAAGGGCAAUUUAUUUAUUGAUUAUUUAGUUCUGUUUUGCAGGAUAUGUAAUACAUGAGGAUCACCCAUGUCC | – | – | 188 | 74 |
| UGGGAACGAGGAUAUCGAUGGUGGAACAUGAGGAUCACCCAUGUAUGAGAUAGUGUAGUUCGAGAAGGCGUUAAGU | 68.6 | 33.8 | – | – |
| GUCAGCUCGUGAGGAUAUACAUGUGCUGGAUACAGCAUUAAAUUUUUCACAUGAGGAUCACCCAUGUAGAAGGCACGAGCUGAU | 19.2 | 49.6 | – | – |
| GAAGCAUGCAUUAACAUGAGGAUCACCCAUGUGAAAACACGUGAGGAUAUCGAUCUGAAGAAGAUCGAGAAGGCACCGUGCUAA | – | – | 8.87 | 7.62 |
| GCGAUUUUGUAGAAGGUACGUGAUAAGACAAAGUAAGGAUAUACUGACAUGAGGAUCACCCAUGUAUAAAUAGUUAACAGUCGC | – | – | 18.5 | 11.7 |
| AGACAUGUCCGAGGAUAUCUGGAAACAUUUUCAAGAGAAGGCGGACAUGAGGAUCACCCAUGUCUCUCCUCAUCAAAUCCAAGU | 7.98 | 44.6 | – | – |
| ACGCAACAUGAGGAUCACCCAUGUGAGGAUAUGUAAAUAGUAAACAAAUAGGAAAUGAACAGAAGGCACACCGG | 33.8 | 46 | – | – |
| UUUUAACAGUCAGGAUAUGUAACGCACAACGGCGCAGAAGGGACAUGAGGAUCACCCAUGUUAUGGUUCUGGUACUAUGACGUU | 18.8 | 23.1 | – | – |
| AGAUUUGUACAUGAGGAUCACCCAUGUUAAUAGGUGUUUGUCAGAAGGCAUUAAUAGAGAUUUAAUGAGGAUAUGAUGUUACAA | – | – | 49.3 | 35.2 |
| UGGUACUAGGGAGGAUAUGGCAAGAUACAUGAGGAUCACCCAUGUUUAAGAAUGCCGAGAGGCAACUAGAAGGCCCUAGUACCU | – | – | 7.75 | 4.7 |
| GGUGCGUAUGUUAGGAUAUGCUGGUCCUUGGAUCGGCAGAAGGUACAUGAGGAUCACCCAUGUGGUGUCGUUCC | 64.8 | 72.4 | – | – |
| ACAGGACCAGUCAGGAUAUGCAGGCGAAUCUGCUUGUAGAAGGGACAUGAGGAUCACCCAUGUGCCGUGGGAUU | 19.6 | 31.4 | – | – |
| AGUGUCGGCACAGGAUAUGAGAUGCCGGCAGACAUGAGGAUCACCCAUGUAAGCGAACCAGGCAGUCAGAAGGGUGAUCGACAA | – | – | 46.8 | 24.4 |
| AAGGACUGUAAAUAAGUAGAAAUACAUGAGGAUCACCCAUGUAAGGAUAUCGUCAGGAAUACUGACGAGAAGGUACAUCAGUCC | 14.5 | 18.6 | – | – |
| AGAUGACAAAGUCAUCUCGCUUUGACAUGAGGAUCACCCAUGUAGGAUAUAUUAAUCAAAGAUUAAUAGAAGGACAUGUUUCUG | 87.1 | 172 | – | – |

| Sequence | apparent Kd [1] [nM] | apparent Kd [2] [nM] | apparent Kd [3] [nM] | apparent Kd [4] [nM] |
| --- | --- | --- | --- | --- |
| GGUUAUGAAGGAUAUACAUGAGGAUCACCCAUGUUACGUACUUCGGGAUUCUGCCAGUGUAGAAGGUCAUGUCU | 24.3 | 49.2 | – | – |
| GUCAGCUCGUGAGGAUAUACAUGAUAGAUCGAUUAAUUAAUUAAUUUAACAUGAGGAUCACCCAUGUAGAAGGUACGAGCUGAC | 52 | 66.3 | – | – |
| ACUACUUACUAGGAUAUCAGAGUCGAAAGACUCUGAGAAGGAGUAACAUGAGGAUCACCCAUGUGUCCUAUAGU | 17.9 | 29.4 | – | – |
| AUUAUACAUGAGGAUCACCCAUGUAAUUAAUUAAUUAAGAUCUAGGAUAUCAGCUCGAAUAGAGCUGAGAAGGAGAUCACAUGU | – | – | 31.7 | 18 |
| GGAUUUGGUCCAAUUUCGGUGAGUAAGGAUAUGCAUGGCAUACAUGAGGAUCACCCAUGUUGUCGGCAGAAGGUGCCACAACGU | – | – | 45.7 | 16.3 |
| CUGCUGGAGCUUCGCUUUGGUCGUACAUGAGGAUCACCCAUGUAGGAUAUGGUAAAAUUCGCCUGCUAGAAGGAUAGAGUGGUC | 67.2 | 139 | – | – |
| AUAUACAUUCGAGGAUAUCGUUAAAAUGUUAUGCGAGAAGGCGAGUCAUGAUUUAUUAUUUAGGACAUGAGGAUCACCCAUGUA | – | – | 40.2 | 33.1 |
| AGAAACUACGAGAAGGACAUGUGAACCUUCAAUUACAUGAGGAUCACCCAUGUAGGAUAUCGUAGUUUCAGGAUCGUGAGAUCA | 16.7 | 115 | – | – |
| UACAUGAGGAUCACCCAUGUUUUGUCGUGUAUGGUAUUUAUCUAGGAUAUCAUUCUAUUUAGUUAUGAGAAGGAGAAUAUUAAU | 28.1 | 27.4 | – | – |
| ACAAGAUCAGGAUAUACAUGAGGAUCACCCAUGUAUAUCCAAAAAGGGCUUUCUACAUGUAGAAGGGAUCUUGU | 13.4 | 13.1 | – | – |
| AAUUCAAACAGAGGAUAUUGUUUAUCUCUAUUGCAAGAAGGCUGAUCUUACUACUUACUUAUGAAACAUGAGGAUCACCCAUGU | – | – | 36.6 | 31.8 |
| GGGUACAUCGGAGGAUAUCAUGUAAAUACAUGAGGAUCACCCAUGUCGAUGGAGACACCGGAGAUUGAGAAGGCCGAUGUACCG | – | – | 643 | 23.5 |
| CAGUACUGAGGAUAUACAUGAGGAUCACCCAUGUGUUCCAGCUAGGAAACUGGCAAAAGUAGAAGGCAGUACUG | 22.8 | 320 | – | – |
| CUCAAACAUGAGGAUCACCCAUGUGUUGUCAUGGGAGGAUAUCUAAGUUCGUUGUAGUCGGGAGAAGGCCUAUGUC | – | – | 134 | 47.2 |
| AAGGACUGUAAAUUAACUCAAAUACAUGAGGAUCACCCAUGUAAGGAUAUCGUCAGGAAUACUGACGAGAAGGUACAUCAGUCC | 15.6 | 20.8 | – | – |
| CGUUCACAUGAGGAUCACCCAUGUCAGAUUUGGUCAGGAUAUGGUCGGCAUCCGCUAUUGCCAGAAGGGACUGUUG | – | – | 55.3 | 36.3 |
| AAAAAACAUGAGGAUCACCCAUGUGAGGAUAUGAUGAAAGAUUGAAAAAGGUUGAAAGUCAGAAGGUAUGUGAA | 56.9 | 59.7 | – | – |
| GGAUGUCAAAGACAUCCAUAACGAACAUGAGGAUCACCCAUGUAGGAUAUGCUACUCAAAGAGUAGCAGAAGGACAUGUGUCUU | 30.3 | 150 | – | – |
| GCGCGAAGGUAGGAUAUCCAGGCAUCUUGCCGCGGAGAAGGACCCACAUGAGGAUCACCCAUGUGGUGAUCCUG | 13.5 | 14.4 | – | – |
| AGAUUACGAGGAUAUCGAUUUUAGUACAUGAGGAUCACCCAUGUUAUCCAGGUCUCGUUUCGAGAAGGCGUGAUUC | 303 | 132 | – | – |
| GUCGGAAACGACAAUGAUAGGACUGAGGAUAUACGUAAUAUUAUCCAUACAUGAGGAUCACCCAUGUAGAAGGCAGUCCUAUCU | 5.85 | 6.02 | – | – |
| GUAGUGCUCAUAGGAUAUCGGGAGCAACGUAGACAGGUUGCACAUGAGGAUCACCCAUGUAAAGUCGAGAAGGGUGAUCACGCC | – | – | 599 | 177 |
| UUUUAACAUGAGGAUCACCCAUGUGAGGAUAUCGAAAUUUAUAUUAAUAUUUAUUUUACGAGAAGGCACAUUUU | 98 | 102 | – | – |
| AAACACGGACAUGAGGAUCACCCAUGUAAUAAUAACAUUGGGAGAAGGCCGAUUGCAAAGCAAUCGGAGGAUAUUCAUACCGUG | – | – | 279 | 447 |
| CUUUAGUCAGGAUAUACAUGAGGAUCACCCAUGUAAAAUUUUAAUUUAAUUUUAAGGUGUAGAAGGGACCACCC | 33.4 | 29.3 | – | – |
| UGUCGGAGCAGAGGAUAUUACAUGAGGAUCACCCAUGUAUGAACCAAUAGCUGGAAACAGAAAUGUAAGAAGGCUGCUCCGACA | 5.84 | 21.2 | – | – |
| UCAUUUAUUACAGGAUAUGUUAGUAUACAGUUGUUUGGUUAUUACUUAUUAACAGAAGGGUAGAACAUGAGGAUCACCCAUGUA | – | – | 80.4 | 40.7 |
